Type in all cases: cell-based
Test [1] concerns the target T1, Peroxisome proliferator-activated receptor alpha (Homo sapiens) (UniProt Q07869).
T1 sequence (whole entry): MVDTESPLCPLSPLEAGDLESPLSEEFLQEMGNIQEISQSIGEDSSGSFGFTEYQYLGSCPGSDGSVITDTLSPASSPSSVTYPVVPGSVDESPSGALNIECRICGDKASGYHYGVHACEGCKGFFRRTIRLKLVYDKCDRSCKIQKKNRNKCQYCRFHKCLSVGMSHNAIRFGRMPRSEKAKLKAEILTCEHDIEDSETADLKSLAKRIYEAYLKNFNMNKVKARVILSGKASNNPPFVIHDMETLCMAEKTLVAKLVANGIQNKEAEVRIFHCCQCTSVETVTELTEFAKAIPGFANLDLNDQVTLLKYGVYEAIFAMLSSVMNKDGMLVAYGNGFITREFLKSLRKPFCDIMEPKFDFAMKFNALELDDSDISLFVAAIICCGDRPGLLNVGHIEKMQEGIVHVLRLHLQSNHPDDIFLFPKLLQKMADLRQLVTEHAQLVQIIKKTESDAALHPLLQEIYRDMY
The experiment in a line: Transactivation of human Gal4-fused PPARalpha LBD expressed in HEK293T cells at 30 uM after 12 to 14 hrs by dual-glo luciferase assay. The essentials:
(§1)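 Single-concentration selectivity profiling in Gal4-hybrid reporter gene assays in HEK293T cells. Each nuclear receptor construct (RAR, PPAR, LXR, FXR, CAR, VDR, PXR, RXR) was tested at 30 μM.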

In test [2] the target is Retinoid X receptor (Homo sapiens) (UniProt P28702+P48443+P19793). Description: Transactivation of RXR in human HepG2 cells assessed as induction of ABCA1 mRNA expression at 30 uM after 8 hrs by qRT-PCR analysis. In short, it runs like this: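 HepG2 cells were treated and ABCA1 or ApoE mRNA levels measured. Results are given as mean fold induction versus 0.1% DMSO vehicle ± SEM, n = 3. Significance was set at p < 0.05, 0.01 or 0.001.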
Retinoid X receptor (Homo sapiens), sequence (P48443 whole entry, looked up, one chain of several): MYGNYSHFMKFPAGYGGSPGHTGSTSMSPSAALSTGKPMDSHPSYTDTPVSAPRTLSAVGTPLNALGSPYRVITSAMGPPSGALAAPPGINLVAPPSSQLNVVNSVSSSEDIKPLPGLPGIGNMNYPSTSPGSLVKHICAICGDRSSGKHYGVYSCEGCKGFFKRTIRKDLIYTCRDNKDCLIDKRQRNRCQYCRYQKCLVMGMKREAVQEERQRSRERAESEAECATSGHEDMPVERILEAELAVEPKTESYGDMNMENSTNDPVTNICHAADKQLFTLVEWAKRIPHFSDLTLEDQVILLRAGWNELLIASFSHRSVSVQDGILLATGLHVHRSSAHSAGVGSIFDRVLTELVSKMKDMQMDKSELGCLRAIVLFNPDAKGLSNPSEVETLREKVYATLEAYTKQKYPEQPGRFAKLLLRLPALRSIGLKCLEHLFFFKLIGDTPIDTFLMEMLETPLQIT
A general note: Real-time PCR tracks product formation cycle by cycle.

The target of test [3] is T2, Retinoic acid receptor RXR-alpha (Homo sapiens) (UniProt P19793).
T2 sequence (whole entry): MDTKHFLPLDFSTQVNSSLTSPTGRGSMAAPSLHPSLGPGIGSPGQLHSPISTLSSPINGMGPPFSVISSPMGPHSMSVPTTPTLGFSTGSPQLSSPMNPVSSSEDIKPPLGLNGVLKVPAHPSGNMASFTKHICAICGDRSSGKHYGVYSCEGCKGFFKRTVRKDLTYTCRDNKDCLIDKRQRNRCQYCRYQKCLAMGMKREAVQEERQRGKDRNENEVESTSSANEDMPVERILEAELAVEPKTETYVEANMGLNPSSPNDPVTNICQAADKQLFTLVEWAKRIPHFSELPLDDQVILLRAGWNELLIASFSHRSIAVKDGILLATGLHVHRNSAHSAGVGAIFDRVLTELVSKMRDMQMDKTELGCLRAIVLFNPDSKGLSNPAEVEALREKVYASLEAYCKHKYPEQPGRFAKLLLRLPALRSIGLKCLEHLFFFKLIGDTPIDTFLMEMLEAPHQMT
Description: Transactivation of human Gal4-fused RXRalpha LBD expressed in HEK293T cells after 12 to 14 hrs by dual-glo luciferase assay relative to bexarotene.

The target of test [4] is T3, Peroxisome proliferator-activated receptor delta (Homo sapiens) (UniProt Q03181).
T3 sequence (whole entry): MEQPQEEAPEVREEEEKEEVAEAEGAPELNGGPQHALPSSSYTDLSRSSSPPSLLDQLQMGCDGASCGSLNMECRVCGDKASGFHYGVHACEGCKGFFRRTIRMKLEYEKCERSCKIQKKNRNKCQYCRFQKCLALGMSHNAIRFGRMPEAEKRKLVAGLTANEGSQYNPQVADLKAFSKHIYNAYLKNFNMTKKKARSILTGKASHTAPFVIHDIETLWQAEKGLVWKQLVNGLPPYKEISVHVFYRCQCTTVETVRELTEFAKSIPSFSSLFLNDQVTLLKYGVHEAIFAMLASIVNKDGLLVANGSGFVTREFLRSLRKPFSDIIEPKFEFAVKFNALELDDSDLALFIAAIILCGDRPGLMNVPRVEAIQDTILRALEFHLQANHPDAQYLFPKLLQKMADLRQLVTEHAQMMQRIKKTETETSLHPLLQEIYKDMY
Description: Transactivation of human Gal4-fused PPARdelta LBD expressed in HEK293T cells at 30 uM after 12 to 14 hrs by dual-glo luciferase assay. The essentials:
as §1

Test [5] deals with T4, Peroxisome proliferator-activated receptor gamma (Homo sapiens) (UniProt P37231).
T4 sequence (whole entry): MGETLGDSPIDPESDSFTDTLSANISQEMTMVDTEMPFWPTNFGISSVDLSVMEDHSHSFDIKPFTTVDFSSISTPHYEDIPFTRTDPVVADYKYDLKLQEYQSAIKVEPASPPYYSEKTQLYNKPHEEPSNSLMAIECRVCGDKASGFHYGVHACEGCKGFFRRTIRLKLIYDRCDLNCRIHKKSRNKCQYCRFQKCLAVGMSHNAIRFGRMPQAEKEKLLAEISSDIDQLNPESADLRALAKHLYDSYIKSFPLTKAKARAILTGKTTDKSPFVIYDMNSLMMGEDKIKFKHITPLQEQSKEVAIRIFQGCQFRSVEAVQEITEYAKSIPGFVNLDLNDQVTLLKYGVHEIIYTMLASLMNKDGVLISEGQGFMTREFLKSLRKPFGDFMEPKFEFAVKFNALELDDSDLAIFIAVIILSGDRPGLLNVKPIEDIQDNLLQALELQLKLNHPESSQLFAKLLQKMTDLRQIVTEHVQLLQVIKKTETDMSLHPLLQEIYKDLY
Description: Transactivation of human Gal4-fused PPARgamma LBD expressed in HEK293T cells at 30 uM after 12 to 14 hrs by dual-glo luciferase assay. In short, it runs like this: as §1

Test [6] deals with T5, Retinoic acid receptor RXR-beta (Homo sapiens) (UniProt P28702).
T5 sequence (whole entry): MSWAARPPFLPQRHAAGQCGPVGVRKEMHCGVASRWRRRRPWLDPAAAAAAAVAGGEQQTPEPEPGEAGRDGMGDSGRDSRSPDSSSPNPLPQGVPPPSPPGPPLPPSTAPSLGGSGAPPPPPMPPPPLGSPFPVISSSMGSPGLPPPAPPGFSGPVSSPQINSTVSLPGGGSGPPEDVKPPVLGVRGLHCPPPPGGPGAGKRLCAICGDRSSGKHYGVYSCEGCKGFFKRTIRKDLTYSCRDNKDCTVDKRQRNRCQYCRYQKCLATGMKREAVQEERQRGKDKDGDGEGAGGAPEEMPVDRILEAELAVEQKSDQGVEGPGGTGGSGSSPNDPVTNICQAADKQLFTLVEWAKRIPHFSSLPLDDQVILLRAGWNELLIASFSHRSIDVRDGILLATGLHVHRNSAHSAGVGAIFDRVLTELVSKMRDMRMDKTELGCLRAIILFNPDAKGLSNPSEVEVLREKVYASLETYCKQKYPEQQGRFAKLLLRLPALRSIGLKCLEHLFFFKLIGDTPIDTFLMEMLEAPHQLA
The experiment in a line: Transactivation of human Gal4-fused RXRbeta LBD expressed in HEK293T cells at 30 uM after 12 to 14 hrs by dual-glo luciferase assay. The essentials:
as §1

The structures appear in SMILES notation. Calls of active or inactive are those of the source. The calls are words filed in the database; no cut-off is given here.

In the case of `CC1=C2[C@H](/C=C(\C)C(=O)O)CC[C@@H](C)[C@H]2CC1` [VALERENIC ACID], the outcome in test [1], in test [4] and in test [5] was inactive. For the same compound, the result in test [2] and in test [6] was Active. In addition, in test [3], the fold change (FC) amounted to 9.

The values above are taken from ChEMBL document CHEMBL4145619, “Computer-Assisted Discovery of Retinoid X Receptor Modulating Natural Products and Isofunctional Mimetics” (J Med Chem, 2018).
